Columns and labels:
[1] = Inhibition of human DNA polymerase gamma
DNA polymerase beta = DNA polymerase beta (Homo sapiens, UniProt P06746); test: Inhibition of human DNA polymerase beta
[2] = Oral bioavailability in rat at 3 mg/kg; type: ADME, organism-based; settings: in vivo
Procedure, shortened: (§1)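 In vivo PK: iv dosing in DMSO/PEG400/H₂O mixtures, oral dosing as methylcellulose suspension. Half-life was taken after iv dosing; AUC and Cmax after po dosing.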

Liver microsomes = test: Metabolic stability in rat liver microsomes in presence of UDPGA; type: ADME, Microsome
Cytochrome P450 2C19 = Cytochrome P450 2C19 (Homo sapiens, UniProt P33261); test: Inhibition of CYP2C19; type: ADME
[3] = biological target: Voltage-gated inwardly rectifying potassium channel KCNH2 (Homo sapiens, UniProt Q12809); test: Inhibition of human ERG
Cytochrome P450 2C9 = Cytochrome P450 2C9 (Homo sapiens, UniProt P11712); test: Inhibition of CYP2C9; type: ADME
Cytochrome P450 1A2 = biological target: T1, Cytochrome P450 1A2 (Homo sapiens, UniProt P05177); test: Inhibition of CYP1A2; type: ADME
T1 sequence (P05177 whole entry): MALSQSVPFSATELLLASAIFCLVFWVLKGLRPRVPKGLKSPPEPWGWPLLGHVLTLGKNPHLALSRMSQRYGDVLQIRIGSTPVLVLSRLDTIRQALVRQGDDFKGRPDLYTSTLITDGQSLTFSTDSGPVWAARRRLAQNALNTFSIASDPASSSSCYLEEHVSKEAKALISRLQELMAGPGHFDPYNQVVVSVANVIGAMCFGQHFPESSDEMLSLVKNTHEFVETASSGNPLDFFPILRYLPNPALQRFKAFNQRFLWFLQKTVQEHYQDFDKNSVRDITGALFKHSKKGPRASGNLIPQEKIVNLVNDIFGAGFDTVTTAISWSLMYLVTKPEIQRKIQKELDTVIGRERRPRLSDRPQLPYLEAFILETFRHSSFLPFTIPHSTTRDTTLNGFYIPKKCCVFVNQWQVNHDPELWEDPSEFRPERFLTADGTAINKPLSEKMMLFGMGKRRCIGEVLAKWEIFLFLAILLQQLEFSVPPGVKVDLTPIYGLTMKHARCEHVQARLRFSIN

[4] = Metabolic stability in rhesus monkey liver microsomes in presence of UDPGA; type: ADME, Macaca mulatta, Microsome
Procedure, shortened: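 Single-point measurement: compound 2 µM, microsomes 0.3 mg/mL, with UDPGA; degradation quantified by LC/MS/MS after 1 h of incubation.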

[5] = system: Human immunodeficiency virus 1; test: Antiviral activity against HIV1 in human MT4 cell assessed as inhibition of virus spread in presence of 50% normal human serum; type: functional; settings: Human immunodeficiency virus 1, MT4; read-out: CIC95
Procedure, shortened: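 Spread of HIV-1 infection in MT-4 human T-lymphoid cell culture with 50% normal human serum; CIC95 is the concentration inhibiting spread by ≥95%; mean of at least three independent experiments.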

[6] = biological target: T2, DNA polymerase alpha catalytic subunit (Homo sapiens, UniProt P09884); test: Inhibition of human DNA polymerase alpha
T2 sequence (P09884 whole entry): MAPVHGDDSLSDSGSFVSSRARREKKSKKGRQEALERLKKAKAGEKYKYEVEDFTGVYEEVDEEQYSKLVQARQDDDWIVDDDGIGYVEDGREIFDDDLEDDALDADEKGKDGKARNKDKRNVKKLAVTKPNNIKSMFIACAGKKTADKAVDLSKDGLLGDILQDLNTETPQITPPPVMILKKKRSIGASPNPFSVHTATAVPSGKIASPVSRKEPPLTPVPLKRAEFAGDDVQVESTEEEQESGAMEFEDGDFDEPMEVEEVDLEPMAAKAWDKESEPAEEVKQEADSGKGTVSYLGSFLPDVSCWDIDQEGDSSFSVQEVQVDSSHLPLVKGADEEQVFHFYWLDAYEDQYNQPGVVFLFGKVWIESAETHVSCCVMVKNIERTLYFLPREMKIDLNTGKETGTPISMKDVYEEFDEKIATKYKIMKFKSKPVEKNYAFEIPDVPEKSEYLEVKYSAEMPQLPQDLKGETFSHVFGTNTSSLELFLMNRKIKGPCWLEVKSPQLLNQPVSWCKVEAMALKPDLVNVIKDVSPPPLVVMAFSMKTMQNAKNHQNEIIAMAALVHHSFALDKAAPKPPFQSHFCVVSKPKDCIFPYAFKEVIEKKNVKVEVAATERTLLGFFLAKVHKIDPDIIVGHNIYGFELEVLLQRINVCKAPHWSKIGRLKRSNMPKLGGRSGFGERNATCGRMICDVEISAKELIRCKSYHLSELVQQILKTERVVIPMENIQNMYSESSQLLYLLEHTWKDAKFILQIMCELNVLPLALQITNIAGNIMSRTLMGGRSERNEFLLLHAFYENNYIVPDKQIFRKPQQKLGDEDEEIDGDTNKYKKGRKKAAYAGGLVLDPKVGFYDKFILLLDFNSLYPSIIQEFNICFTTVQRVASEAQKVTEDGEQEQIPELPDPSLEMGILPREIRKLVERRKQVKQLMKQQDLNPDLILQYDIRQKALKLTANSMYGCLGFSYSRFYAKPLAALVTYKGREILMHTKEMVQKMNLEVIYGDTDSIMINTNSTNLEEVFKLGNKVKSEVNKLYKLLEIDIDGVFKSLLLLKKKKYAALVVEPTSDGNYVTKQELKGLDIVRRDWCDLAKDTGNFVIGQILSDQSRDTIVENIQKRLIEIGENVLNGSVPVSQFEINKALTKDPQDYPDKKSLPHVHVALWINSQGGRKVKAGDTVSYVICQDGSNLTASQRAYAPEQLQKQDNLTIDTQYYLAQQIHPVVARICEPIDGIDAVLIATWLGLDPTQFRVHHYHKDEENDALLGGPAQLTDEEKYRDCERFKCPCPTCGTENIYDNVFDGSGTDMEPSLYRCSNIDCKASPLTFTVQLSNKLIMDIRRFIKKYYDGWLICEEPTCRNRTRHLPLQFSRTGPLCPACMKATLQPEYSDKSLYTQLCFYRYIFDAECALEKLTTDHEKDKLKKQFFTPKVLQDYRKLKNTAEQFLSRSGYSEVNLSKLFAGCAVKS

[7] = Oral bioavailability in rhesus monkey at 6.5 mg/kg; type: ADME, organism-based, Macaca mulatta; settings: in vivo
Procedure, shortened: (§2)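 Rhesus dosed 1 mg/kg iv in DMSO and 6.5 mg/kg po in 0.5% methylcellulose; plasma clearance and oral bioavailability.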

Homo sapiens = organism: Homo sapiens; test: Protein binding in human plasma; settings: read-out: PPB (converted)
Cytochrome P450 3A4 = Cytochrome P450 3A4 (Homo sapiens, UniProt P08684); test: Inhibition of CYP3A4; type: ADME
[8] = Protein binding in rhesus monkey plasma; type: ADME, cell-free, Macaca mulatta; settings: read-out: PPB (converted)
Procedure, shortened: (§3)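 Plasma protein binding was measured by ultrafiltration after a 1 h incubation of compound in plasma at 37 °C.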

[9] = Inhibition of recombinant HIV1 integrase strand transfer activity
Liver = test: Metabolic stability in dog liver microsomes in presence of UDPGA; type: ADME, Canis lupus familiaris, Microsome
[10] = Inhibition of HIV-RNase-H; set-up: species or system Human immunodeficiency virus
[11] = Plasma clearance in rat at 3 mg/kg, po or 3 mg/kg, iv; type: ADME, organism-based; procedure, shortened: as §1
[12] = Plasma clearance in dog at 1 mg/kg, iv or 2 mg/kg, po; type: ADME, organism-based, Canis lupus familiaris; procedure, shortened: as §1
[13] = Oral bioavailability in dog at 2 mg/kg; type: ADME, organism-based, Canis lupus familiaris; settings: in vivo; procedure, shortened: as §1
[14] = system: Human immunodeficiency virus 1; test: Antiviral activity against HIV1 in human MT4 cell assessed as inhibition of virus spread in presence of 10% fetal bovine serum; type: functional; settings: Human immunodeficiency virus 1, MT4; read-out: CIC95
Procedure, shortened: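 Spread of HIV-1 infection in MT-4 human T-lymphoid cell culture with 10% fetal bovine serum; CIC95 is the concentration inhibiting spread by ≥95%; mean of at least three independent experiments.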

[15] = Protein binding in rat plasma; type: ADME, cell-free; settings: read-out: PPB (converted); procedure, shortened: as §3
[16] = Inhibition of HCV polymerase; set-up: species or system Hepacivirus hominis
[17] = Protein binding in dog plasma; type: ADME, cell-free, Canis lupus familiaris; settings: read-out: PPB (converted)
Procedure, shortened: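 Plasma protein binding measured by ultrafiltration after incubation at 37 °C for 1 h.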

[18] = Plasma clearance in rhesus monkey at 1 mg/kg, iv or 6.5 mg/kg, po; type: ADME, organism-based, Macaca mulatta; procedure, shortened: as §2
Cytochrome P450 2D6 = Cytochrome P450 2D6 (Homo sapiens, UniProt P10635); test: Inhibition of CYP2D6; type: ADME
Sequence of Cytochrome P450 2D6 (P10635 whole entry): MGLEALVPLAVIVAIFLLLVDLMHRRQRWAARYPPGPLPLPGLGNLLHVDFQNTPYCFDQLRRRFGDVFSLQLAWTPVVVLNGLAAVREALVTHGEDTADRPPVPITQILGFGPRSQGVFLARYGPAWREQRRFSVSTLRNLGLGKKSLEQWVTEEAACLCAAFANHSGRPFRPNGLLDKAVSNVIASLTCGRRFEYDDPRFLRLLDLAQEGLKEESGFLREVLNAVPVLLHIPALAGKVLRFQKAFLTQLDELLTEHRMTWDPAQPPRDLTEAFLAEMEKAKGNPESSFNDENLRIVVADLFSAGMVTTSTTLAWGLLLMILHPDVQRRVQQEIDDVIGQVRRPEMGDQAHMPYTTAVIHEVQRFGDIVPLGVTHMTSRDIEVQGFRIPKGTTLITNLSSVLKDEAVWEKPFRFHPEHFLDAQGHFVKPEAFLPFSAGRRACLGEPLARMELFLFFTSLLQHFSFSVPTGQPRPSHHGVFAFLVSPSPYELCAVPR

Sequence of Cytochrome P450 2C9 (P11712 whole entry): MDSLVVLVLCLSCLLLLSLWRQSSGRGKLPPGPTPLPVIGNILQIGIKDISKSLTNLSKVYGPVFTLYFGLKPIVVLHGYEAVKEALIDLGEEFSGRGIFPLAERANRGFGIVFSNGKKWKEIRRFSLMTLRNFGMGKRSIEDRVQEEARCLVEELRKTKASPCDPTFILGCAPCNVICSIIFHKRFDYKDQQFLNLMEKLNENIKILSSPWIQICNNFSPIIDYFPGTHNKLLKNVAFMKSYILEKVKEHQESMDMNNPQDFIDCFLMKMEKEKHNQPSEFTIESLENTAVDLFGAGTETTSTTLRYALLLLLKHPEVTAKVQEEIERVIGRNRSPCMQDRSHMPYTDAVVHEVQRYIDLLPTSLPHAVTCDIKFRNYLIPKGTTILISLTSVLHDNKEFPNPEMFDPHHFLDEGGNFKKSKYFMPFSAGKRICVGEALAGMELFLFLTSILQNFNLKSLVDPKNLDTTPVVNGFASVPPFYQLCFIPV
Sequence of Voltage-gated inwardly rectifying potassium channel KCNH2 (Q12809 whole entry): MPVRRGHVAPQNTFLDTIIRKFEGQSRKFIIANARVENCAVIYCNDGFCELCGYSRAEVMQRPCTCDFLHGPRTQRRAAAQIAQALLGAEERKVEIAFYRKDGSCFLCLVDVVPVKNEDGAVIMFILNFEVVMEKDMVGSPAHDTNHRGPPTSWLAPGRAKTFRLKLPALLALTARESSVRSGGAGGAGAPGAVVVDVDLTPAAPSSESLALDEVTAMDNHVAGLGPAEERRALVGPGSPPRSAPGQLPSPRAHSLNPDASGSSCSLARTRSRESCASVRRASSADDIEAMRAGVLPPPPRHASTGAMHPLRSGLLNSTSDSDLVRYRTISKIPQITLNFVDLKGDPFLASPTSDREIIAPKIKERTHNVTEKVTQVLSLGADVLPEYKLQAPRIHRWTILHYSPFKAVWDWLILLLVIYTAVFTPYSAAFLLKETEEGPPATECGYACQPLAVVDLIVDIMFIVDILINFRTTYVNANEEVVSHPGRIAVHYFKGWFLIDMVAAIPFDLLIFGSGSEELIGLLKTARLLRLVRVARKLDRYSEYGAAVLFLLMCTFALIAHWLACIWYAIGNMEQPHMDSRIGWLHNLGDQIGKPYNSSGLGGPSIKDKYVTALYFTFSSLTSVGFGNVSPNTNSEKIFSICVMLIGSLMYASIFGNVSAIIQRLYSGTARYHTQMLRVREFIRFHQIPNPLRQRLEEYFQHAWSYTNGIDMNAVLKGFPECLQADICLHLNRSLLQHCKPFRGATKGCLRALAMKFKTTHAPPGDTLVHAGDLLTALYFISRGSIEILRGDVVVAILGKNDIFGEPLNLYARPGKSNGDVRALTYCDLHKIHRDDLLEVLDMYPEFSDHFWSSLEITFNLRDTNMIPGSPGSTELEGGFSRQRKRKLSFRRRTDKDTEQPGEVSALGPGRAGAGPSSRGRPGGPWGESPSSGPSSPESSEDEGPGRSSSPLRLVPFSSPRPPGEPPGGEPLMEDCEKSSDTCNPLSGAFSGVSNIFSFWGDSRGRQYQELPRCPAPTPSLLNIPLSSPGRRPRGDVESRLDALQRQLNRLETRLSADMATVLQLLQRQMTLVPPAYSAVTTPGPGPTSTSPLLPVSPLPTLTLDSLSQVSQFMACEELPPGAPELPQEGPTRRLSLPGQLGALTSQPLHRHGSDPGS
Sequence of Cytochrome P450 2C19 (P33261 whole entry): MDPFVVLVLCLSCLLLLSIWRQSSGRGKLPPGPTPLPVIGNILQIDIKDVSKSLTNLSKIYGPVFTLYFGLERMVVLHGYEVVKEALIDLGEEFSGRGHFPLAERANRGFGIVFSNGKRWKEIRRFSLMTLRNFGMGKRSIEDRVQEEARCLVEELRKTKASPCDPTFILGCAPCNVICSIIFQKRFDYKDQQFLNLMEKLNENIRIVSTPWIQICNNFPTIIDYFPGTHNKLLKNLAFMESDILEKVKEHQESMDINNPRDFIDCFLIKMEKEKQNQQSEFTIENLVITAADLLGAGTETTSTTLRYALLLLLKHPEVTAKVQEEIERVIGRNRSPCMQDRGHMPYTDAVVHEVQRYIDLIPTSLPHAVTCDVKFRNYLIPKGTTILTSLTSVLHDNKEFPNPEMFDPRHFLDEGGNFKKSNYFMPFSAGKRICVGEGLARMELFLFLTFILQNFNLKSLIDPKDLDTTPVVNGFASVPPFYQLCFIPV
Sequence of Cytochrome P450 3A4 (P08684 whole entry): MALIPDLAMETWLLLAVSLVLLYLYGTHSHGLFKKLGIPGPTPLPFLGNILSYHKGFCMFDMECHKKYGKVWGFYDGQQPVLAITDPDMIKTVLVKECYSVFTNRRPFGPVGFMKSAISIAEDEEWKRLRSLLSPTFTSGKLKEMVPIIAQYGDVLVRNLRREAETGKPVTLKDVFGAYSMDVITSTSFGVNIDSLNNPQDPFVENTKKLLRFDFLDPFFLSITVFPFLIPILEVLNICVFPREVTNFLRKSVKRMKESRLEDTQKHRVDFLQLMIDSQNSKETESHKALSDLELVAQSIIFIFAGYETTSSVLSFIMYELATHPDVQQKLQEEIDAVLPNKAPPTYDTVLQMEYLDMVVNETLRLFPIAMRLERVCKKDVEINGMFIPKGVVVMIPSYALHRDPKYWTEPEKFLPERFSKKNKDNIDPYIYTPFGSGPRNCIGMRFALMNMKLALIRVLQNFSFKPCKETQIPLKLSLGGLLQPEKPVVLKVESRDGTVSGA

Which IC50 [1] does the source give for `CN(C)S(=O)(=O)N(C)[C@@H]1CCCn2c1nc(C(=O)NCc1ccc(F)cc1)c(O)c2=O` here?
Its IC50 is > 200 µM.

What about the IC50 (DNA polymerase beta) of the same compound?
The IC50 was > 200 µM.

What about the bioavailability [2] of the same compound?
The bioavailability was 63%.

And the Stability (Liver microsomes)?
Its Stability is 81 %/hr.

And the IC50 (Cytochrome P450 2C19)?
The IC50 was > 100 µM.

What about the IC50 [3] of the same compound?
Its IC50 is 20 µM.

And the IC50 (Cytochrome P450 2C9)?
Its IC50 is > 100 µM.

And the IC50 (Cytochrome P450 1A2)?
The IC50 was > 100 µM.

And the Stability [4]?
Its Stability is 84 %/hr.

And the IC95 [5]?
The IC95 was 0.044 µM.

What about the IC50 [6] of the same compound?
Its IC50 is > 200 µM.

And the bioavailability [7]?
The bioavailability was 9%.

What about the fraction unbound (Homo sapiens) of the same compound?
The fraction unbound was 0.19.

What about the IC50 (Cytochrome P450 3A4) of the same compound?
The IC50 was > 100 µM.

And the fraction unbound [8]?
The fraction unbound was 0.14.

What about the IC50 [9] of the same compound?
The IC50 was 0.007 µM.

And the Stability (Liver)?
The Stability was 46 %/hr.

What about the IC50 [10] of the same compound?
The IC50 was > 25 µM.

And the clearance [11]?
The clearance was 1.8 mL/min/kg.

And the clearance [12]?
Its clearance is 3.8 mL/min/kg.

What about the bioavailability [13] of the same compound?
Its bioavailability is 42%.

What about the IC95 [14] of the same compound?
The IC95 was 0.016 µM.

And the fraction unbound [15]?
Its fraction unbound is 0.01.

What about the IC50 [16] of the same compound?
Its IC50 is > 50 µM.

What about the fraction unbound [17] of the same compound?
The fraction unbound was 0.11.

And the clearance [18]?
The clearance was 27 mL/min/kg.

What about the IC50 (Cytochrome P450 2D6) of the same compound?
The IC50 was > 100 µM.
